Screening data: PubChem, several laboratories
The list is not random: actives were taken first. Their share in the collection is about 4.1%.
DTT redox prof: compounds producing H2O2 with reducing agent – biochemical, NIH compound library profiling, artefact control for MLSCN library redox annotation, primary screen; AID 878, 2007; actives 0.03% (n = 200,000); DTT-dependent redox cycling H2O2, phenol red/HRP absorbance; 100% = 100 µM peroxide control, 0% = buffer; activation, % at 10 µM;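 active = activation of at least 50% relative to the plate's high and low controls in the primary single-dose screen; inactive = activation below 50%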;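 note: compound incubated with DTT at 0.8 mM final as the reducing agent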
ROMK mod: ROMK potassium channel modulators, primary screen, cell-based, thallium flux, MLSMR library | ATP-sensitive inward rectifier potassium channel 1 (Homo sapiens), P48048 | Tet-inducible ROMK, thallium flux fluorescence; actives lie on both sides | B-score at 10 µM | actives 2% (n = 130,000) | AID 1918, 2009;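 active = signal ratio slope over the read window, or its plate-corrected B-score, at least 3 SD from the plate mean, either direction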;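 note: B-score of the F/F0 ratio slope over 7 to 12 s after thallium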
Target sequence (P48048 whole entry, looked up): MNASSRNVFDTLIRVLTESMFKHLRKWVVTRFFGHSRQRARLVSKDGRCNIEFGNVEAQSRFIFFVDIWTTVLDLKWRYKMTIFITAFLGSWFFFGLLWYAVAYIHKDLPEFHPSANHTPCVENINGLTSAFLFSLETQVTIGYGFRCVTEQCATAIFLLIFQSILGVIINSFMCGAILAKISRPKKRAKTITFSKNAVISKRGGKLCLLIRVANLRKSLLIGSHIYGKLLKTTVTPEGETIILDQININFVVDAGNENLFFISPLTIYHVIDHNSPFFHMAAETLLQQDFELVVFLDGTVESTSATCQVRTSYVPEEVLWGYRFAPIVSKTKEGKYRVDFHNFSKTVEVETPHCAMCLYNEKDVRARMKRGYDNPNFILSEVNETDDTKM
Cl transport mod: KCC2 cotransporter modulators, thallium flux, primary screen, cell-based, HEK293 KCC2, FluoZin-2 fluorescence, MLSMR | B-score of Tl+ flux slope (higher = more flux/activation; lower = inhibition) at 10 µM | actives 2.2% (n = 190,000) | KCC2 cells, thallium flux FluoZin-2 fluorescence | Solute carrier family 12 member 5 (Homo sapiens), Q9H2X9 | AID 1456, 2008;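 active = thallium flux slope and its plate-corrected score both differing from the plate sample mean at a set confidence after two filtering rounds, in either direction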;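 note: slope of fluorescence scaled to starting intensity during 10 to 20 s after thallium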
Autophagy mod: autophagy modulators in MEF cells, primary screen, imaging, high-content, MEF GFP-LC3 | MEF GFP-LC3 puncta imaging; test concentration mostly 10 µM | calls only at 10 µM (by protocol) | actives 0.98% (n = 190,000);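 active = percentage of spot-positive cells more than 3 SD above its plate mean, without a fluorescence outlier flag or 80% toxicity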
Dynein transport: inhibitors of GR-EGFP nuclear translocation, primary screen, dynein cargo transport inhibitor project, imaging, high-content, 3617.4 mouse cells | AID 1381, 2008 | actives 0.47% (n = 220,000) | test concentration mostly 20 µM; stimulated with dexamethasone, 1 µM; active compounds read low | z-score, hits read low;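 active = plate z-score of nuclear minus cytoplasmic receptor signal below a set negative limit, without overly bright fluorescence or cell loss, cut at about -3.5 in these data, passing the limit was not always enough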;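 note: z-score of nuclear minus cytoplasmic ring GR-EGFP intensity difference per well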
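Also added: dexamethasone, 1.0 µM final. Medium: tet-free, stripped-serum medium. Detection: fixed, Hoechst-stained cells imaged at 10x for EGFP. Read-out: nuclear-to-cytoplasmic GR-EGFP distribution per well. Times: induction 48 h, compound 1 h, agonist 30 min.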
Of the large screens only hits and unclear results are named; the others gave an inactive call.

CCc1ccc(-c2cc(C(F)(F)F)n3nc(C(=O)Nc4c(C)nn(Cc5ccccc5Cl)c4C)cc3n2)s1	Autophagy mod active
O=C(c1ccco1)N1CCN(C(=O)c2ccc(COc3ccc4c(c3)CCC4)o2)CC1	none (no result: ROMK mod)
O=C(c1cc2ccccc2oc1=O)N(Cc1ccco1)C1CCS(=O)(=O)C1 (stereo unspecified)	Cl transport mod -4.69
COc1ccc(C2NC(=S)NC(C)=C2C(=O)c2ccccc2)cc1OC (stereo unspecified)	none (no result: ROMK mod)
CCCCNC(=O)c1ccc(CS(=O)(=O)c2cccc(C(F)(F)F)c2)o1	none (no result: ROMK mod)
Cc1c(NC(=O)c2cc3c(s2)-c2ccccc2OC3)cccc1[N+](=O)[O-]	Autophagy mod active
COCCn1c(SCC(=O)Nc2ccc(C)cc2C)nc2c(oc3ccccc32)c1=O	Autophagy mod active (no result: ROMK mod)
COCCNC(=O)c1cn(C)c2ccccc2c1=O	none (no result: ROMK mod)
CC1CCCCC1NC(=O)/C(C#N)=C/c1ccc2c(c1)OCCO2 (stereo unspecified)	none
C=CCn1c(SCC(=O)N2CCOCC2)nc2sc3c(c2c1=O)CCCC3	Autophagy mod active
Cc1ccc(-n2cc(-c3ccccc3)c3c(N4CCOCC4)ncnc32)cc1	Autophagy mod active
CCOC(=O)C1CCN(C(c2cc3ccc(C)c(C)c3[nH]c2=O)c2nnnn2C2CCCCC2)CC1 (stereo unspecified)	ROMK mod -2.48
Cc1ccc(C(=O)NCC(=O)O)o1	none
CCN(CC)S(=O)(=O)c1ccc(OC)c(NC(=O)c2cc(C)on2)c1	none
Cc1oc(-c2ccccc2Cl)nc1CS(=O)CC(=O)NCc1cccs1 (stereo unspecified)	none (no result: ROMK mod, Cl transport mod)
c1ccc2c(NCCCN3CCOCC3)c3ccccc3nc2c1	Autophagy mod active
CCOC(=O)c1c(NC(=S)NCC2CCCO2)sc(C)c1C (stereo unspecified)	ROMK mod 3.5, Cl transport mod 25
COc1ccc(N2C(=O)[C@@H]3[C@H](C2=O)[C@H](C(C)=O)N2c4ccccc4C=C[C@@H]32)cc1	none (no result: DTT redox prof, ROMK mod, Autophagy mod)
O=C(NNC(=S)Nc1ccccc1)c1cccc(Br)c1	Cl transport mod 3.3
S=C(Nc1ccccc1)Nc1ccc(Cl)cc1Cl	none (no result: ROMK mod)
Cc1nc(SCC(=O)NCc2ccco2)c2c(=O)n(C)c(=O)n(CC(C)C)c2n1	none
CCc1ccc(S(=O)(=O)/N=C2/C=C(Sc3ncn[nH]3)C(=O)c3ccccc32)cc1	ROMK mod -7.8, Dynein transport -6.7
NNC(=O)c1ccc(CSc2nc3ccccc3[nH]2)cc1	none
Cc1cc(C)c(C#N)c(SCC(=O)c2ccccc2)n1	none
CC(=O)Nc1cccc(OCCCNC(=O)c2cccc3ccccc23)c1	none (no result: DTT redox prof, Autophagy mod)
CCOC(=O)c1c(CSc2nc(C)cc(C)c2C#N)n(C)c2cc(Br)c(OC(C)=O)cc12	none (no result: ROMK mod)
COc1ccc(N2CCN(C(=O)Cn3cnc4c(cnn4-c4ccc(C)cc4)c3=O)CC2)cc1	Autophagy mod active
O=C(NNC(=O)c1cc(-c2ccccc2)n(-c2ccccc2)n1)c1cccc([N+](=O)[O-])c1	Cl transport mod 15 (no result: ROMK mod)
C=CCN(CC=C)S(=O)(=O)c1ccc(NC(=S)NC(=O)/C=C/c2cccc3ccccc23)cc1	none
Nc1c(C(=O)Nc2ccc(S(=O)(=O)N3CCCC3)cc2)sc2nc3cc4c(cc3cc12)CCC4	Autophagy mod active (no result: ROMK mod)
Cc1ccc(NC(=O)CSc2ncc3ccccn23)cc1	none
CC(=O)N1CCN(CC(=O)Nc2c(Cl)ccc(C)c2Cl)CC1	none
CCCC(=O)N1CCN(c2ccc([N+](=O)[O-])c(NC(C)c3ccccc3)c2)CC1 (stereo unspecified)	ROMK mod -5.3, Cl transport mod -4.6
CCC1=Nc2cc(C(=O)NCCCOC(C)C)ccc2Sc2ccccc21	Autophagy mod active
CC(C)(C)C(=O)Cn1ncc(N2CCCC2)c(Br)c1=O	none (no result: ROMK mod)
